Source: ChEMBL document CHEMBL6134900 (J Med Chem, 2025)
Calls of active or inactive are those of the source. The calls are words filed in the database; no cut-off is given here.

Key:
[1] = target: T1, Protein cereblon/SWI/SNF-related matrix-associated actin-dependent regulator of chromatin subfamily A member 2 (Homo sapiens, UniProt P51531+Q96SW2); test: PROTAC activity at CRBN/SMARCA2 in human H322 cells harboring SMARCA4 mutant assessed as induction of SMARCA2 degradation at 1 uM in presence of pomalidomide by immunoblot analysis; assay type: cell-based
[2] = target: T1, Protein cereblon/SWI/SNF-related matrix-associated actin-dependent regulator of chromatin subfamily A member 2; test: PROTAC activity at CRBN/SMARCA2 in human H322 cells harboring SMARCA4 mutant assessed as induction of SMARCA2 degradation at 1 uM in presence of MLN4924 by immunoblot analysis; assay type: cell-based
[3] = target: Transcriptional coactivator YAP1 (Homo sapiens) (UniProt P46937); test: Induction of YAP1 phosphorylation at S127 residue in human H322 cells harboring SMARCA4 mutant at 1 uM incubated for 96 hrs by immunoblot analysis; assay type: cell-based; conditions: filed as activator
Transcriptional coactivator YAP1 (Homo sapiens), sequence (P46937 whole entry): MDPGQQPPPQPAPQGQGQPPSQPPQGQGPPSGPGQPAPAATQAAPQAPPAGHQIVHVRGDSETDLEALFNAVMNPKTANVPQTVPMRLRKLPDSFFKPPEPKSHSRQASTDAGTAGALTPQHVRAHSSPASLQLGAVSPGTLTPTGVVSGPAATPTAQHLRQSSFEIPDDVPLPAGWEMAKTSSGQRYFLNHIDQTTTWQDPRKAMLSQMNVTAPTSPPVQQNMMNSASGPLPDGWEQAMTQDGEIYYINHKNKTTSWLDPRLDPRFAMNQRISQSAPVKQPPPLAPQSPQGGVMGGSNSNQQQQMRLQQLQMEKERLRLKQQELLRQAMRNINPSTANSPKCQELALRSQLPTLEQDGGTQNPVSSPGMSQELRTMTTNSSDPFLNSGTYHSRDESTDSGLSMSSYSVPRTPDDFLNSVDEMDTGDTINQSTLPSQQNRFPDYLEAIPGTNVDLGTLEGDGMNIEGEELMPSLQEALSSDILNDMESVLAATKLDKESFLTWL

[4] = Drug metabolism in mouse liver microsomes assessed as oxidative dealkylation and mono-oxygenation mediated M3 metabolite formation at 10 uM incubated for 60 mins by LC-UV-HRMS analysis; assay type: ADME, Microsome; conditions: 1 h
Outline: (§1)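 Compound at 10 μM incubated with mouse liver microsomes at 37 °C for 60 min. Metabolites detected by LC-UV-HRMS, structures proposed from MS and MS2 data, and each metabolite given as a percentage.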

[5] = Drug concentration in C57BL/6 mouse plasma at 5 mg/kg, po administered once daily for 3 days and measured at 24 hrs post last dose; assay type: ADME, organism-based; conditions: time 3 day
Outline: (§2)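 Oral dosing once daily for 3 days: 5–80 mg/kg in C57BL/6 mice, 10–80 mg/kg in CrbnI391V mice. Euthanized 24 h after last dose. Plasma drug level measured. Spleen SMARCA2 by Western blot against actin loading control, relative to vehicle.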

[6] = Drug concentration in C57BL/6 mouse plasma at 80 mg/kg, po administered once daily for 3 days and measured at 24 hrs post last dose; assay type: ADME, organism-based; conditions: time 3 day; outline: as §2
[7] = Toxicity in female athymic nude mouse xenografted with human NCI-H1568 cells harboring SMARCA4 mutant assessed as change in body weight at 40 mg/kg, po administered once daily via gavage for 13 days relative to control; assay type: organism-based; conditions: in vivo, 312 h, time 13 day
Outline: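 Cells (H1568 2 × 10^6, H2023 10 × 10^6, HCC515 5 × 10^6) in PBS:Matrigel 1:1, 200 μL, injected subcutaneously into flanks of 6–8-week-old females. Randomized at mean tumor volume 60 mm3 (H1568) or <200 mm3 (others). Dosed in 0.5% methylcellulose + 0.2–1% Tween-80, sonicated on ice. Caliper tumor volume and body weight tracked, mean ± SEM.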

[8] = In vivo PROTAC activity at CRBN/SMARCA2 in C57BL/6 mouse assessed as induction of SMARCA2 degradation in spleen at 80 mg/kg, po administered once daily via gavage for 3 days by Western blotting analysis relative to control; assay type: functional; conditions: time 3 day; outline: as §2
[9] = Drug concentration in CRBN I391V mutant mouse plasma at 80 mg/kg, po administered once daily for 3 days and measured at 24 hrs post last dose; assay type: ADME, organism-based; conditions: time 3 day; outline: as §2
[10] = In vivo PROTAC activity at CRBN I391V mutant/SMARCA2 in mouse assessed as SMARCA2 degradation in spleen at 80 mg/kg, po administered once daily for 3 days and measured at 24 hrs post last dose by Western blotting analysis relative to control; assay type: functional; conditions: time 3 day
Outline: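 CrbnI391V mice given 10, 20, 40 or 80 mg/kg or vehicle orally once daily for 3 days. Euthanised 24 h after the last dose. Spleen SMARCA2 measured by Western blot with actin as loading control, relative to vehicle. Plasma drug level measured at the same time.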

[11] = Toxicity in immunocompromised mouse xenografted with human NCI-H1568 cells assessed as change in body weight at 80 mg/kg, administered once daily for 21 days; assay type: organism-based; conditions: in vivo, 504 h, time 21 day
[12] = target: T1, Protein cereblon/SWI/SNF-related matrix-associated actin-dependent regulator of chromatin subfamily A member 2; test: PROTAC activity at CRBN/SMARCA2 in human H322 cells harboring SMARCA4 mutant assessed as induction of SMARCA2 degradation at 0.1 uM in presence of Gen-1 by immunoblot analysis; assay type: cell-based
[13] = target: T1, Protein cereblon/SWI/SNF-related matrix-associated actin-dependent regulator of chromatin subfamily A member 2; test: PROTAC activity at CRBN/SMARCA2 in human NCI-H1792 cells harboring wild type SMARCA4 assessed as reduction in SMARCA2 protein level at 20 nM incubated for 24 hrs by TMT mass spectrometric analysis; assay type: cell-based
[14] = target: Transcriptional coactivator YAP1 (Homo sapiens) (UniProt P46937); test: Induction of YAP1 phosphorylation at S127 residue in human H322 cells harboring SMARCA4 mutant at 0.1 uM incubated for 96 hrs by immunoblot analysis; assay type: cell-based; conditions: filed as activator
[15] = Drug metabolism in mouse liver microsomes assessed as hydrolysis mediated M3 metabolite formation at 10 uM incubated for 60 mins by LC-UV-HRMS analysis; assay type: ADME, Microsome; conditions: 1 h; outline: as §1
[16] = AUC (0 to infinity) in male CD-1 (ICR) mouse at 25 mg/kg, po measured up to 24 hrs by LC-MS/MS analysis; assay type: ADME, organism-based; conditions: in vivo
Outline: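 Single 25 mg/kg dose. IP vehicle was 5% DMSO/5% solutol/90% water at 1.25 mg/mL, final pH 4.39, clear solution. Oral vehicle was 0.5% methylcellulose/0.2% Tween 80 in water, opaque suspension. Plasma sampled at 0.25, 0.5, 1, 2, 4, 8 and 24 h. Plasma protein-precipitated with internal standard in acetonitrile, then LC-MS/MS. n = 3 mice per time point, mean.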

[17] = Toxicity in female athymic nude mouse xenografted with human NCI-H2030 cells harboring SMARCA4 mutant assessed as change in body weight at 5 mg/kg, po administered once daily via gavage for 17 days relative to control; assay type: organism-based; conditions: in vivo, 408 h, time 17 day
Outline: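 10 × 10^6 H2030 cells in PBS:Matrigel 1:1, 200 μL, injected subcutaneously into flanks of 6–8-week-old females. Randomized at mean tumor volume <200 mm3. Oral gavage once daily in 10% DMSO, 40% PEG300, 1% Tween-80, 49% saline. Caliper tumor volume and body weight monitored, mean ± SEM.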

[18] = In vivo PROTAC activity at CRBN/SMARCA2 in female athymic nude mouse xenografted with human NCI-H2023 cells harboring SMARCA4 mutant assessed as SMARCA2 degradation at 5 mg/kg, po administered once daily via gavage for 19 days by Western blotting analysis relative to control; assay type: functional; conditions: time 19 day
Outline: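 Female nude mice aged 6–8 weeks carried subcutaneous flank xenografts in PBS/Matrigel 1:1: H2023 at 10 × 10^6 cells or HCC515 at 5 × 10^6 cells. Randomised below 200 mm3. 5 mg/kg or vehicle given by oral gavage once daily for 19 days in 0.5% methylcellulose with Tween-80 (0.2% for H2023, 1% for HCC515). Tumours collected 24 h after dosing. SMARCA2 measured by Western blot against β-actin, relative to vehicle.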

[19] = test system: NCI-H2030; test: Inhibition of ERK phosphorylation in human NCI-H2030 cells harboring KRAS G12C mutant/SMARCA4 mutant assessed as reduction in p-ERK level at 1.25 uM incubated for 48 hrs in presence of sotorasib by Western blotting analysis; assay type: cell-based

SMILES	Activity [1]	Activity [2]	Activity [3]	Drug metabolism [4]	concentration at 72 h [5] [nM]	concentration at 72 h [6] [nM]	Activity [7] [%]	Activity [8] [%]	concentration at 72 h [9] [nM]	Activity [10] [%]	Activity [11]	Activity [12]	Activity [13]	Activity [14]	Drug metabolism [15]	AUC [16] [ng·h/mL]	Activity [17] [%]	Activity [18] [%]	inhibition [19]
Nc1nnc(-c2ccccc2O)cc1N1CCN(Cc2ccc(N3CCC(CN4CCN(c5ccc6c(c5)C(=O)N(C5CCC(=O)NC5=O)C6=O)CC4)CC3)c(F)c2)CC1 (centres undefined)	inactive	inactive	Active	metabolite_detected	~100	1880	< 10	70	2450	81	Non-toxic								
Nc1nnc(-c2ccccc2O)cc1N1CCN(Cc2ccc(N3CCN(CCOc4cccc5c4C(=O)N(C4CCC(=O)NC4=O)C5=O)CC3)c(F)c2)CC1 (centres undefined)												inactive	Active	Active	metabolite_detected	5122	< 20	76	Active
